Values after ≈ are worked out from the molar mass of the structure shown.
Tests used:
Pseudomonas aeruginosa [1] = assay: Antibacterial activity against Pseudomonas aeruginosa after 18 to 24 hrs by broth microdilution method; format: functional
MCF7 [2] = assay: Cytotoxicity against estrogen receptor-positive human MCF7 cells assessed as inhibition of cell proliferation at 50 ug/ml after 24 hrs by MTT assay; format: functional; conditions: MCF7, 24 h
Outline: (§1)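 MTT assay on MCF-7 human breast cancer cells, Taxol as reference; percentage inhibition of cell proliferation read at graded concentrations from 0.1 to 50 μg/mL (typically five or six levels per compound); IC50 in μg/mL derived from the inhibition series.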

Bacillus subtilis [3] = assay: Antibacterial activity against Bacillus subtilis at […] after 24 hrs by agar diffusion method; format: functional
Outline: (§2)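 Single-concentration antibacterial screen at 100 μg/50 μL per test against the standard bacterial strains.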

Rattus norvegicus [4] = assay: Antiinflammatory activity in Wistar rat assessed as protection against carrageenan-induced paw edema at 100 mg/kg, po administered 1 hr before carrageenan challenge measured after 3 hrs; format: functional
Rattus norvegicus [5] = assay: Antiinflammatory activity in Wistar rat assessed as protection against carrageenan-induced paw edema at 100 mg/kg, po administered 1 hr before carrageenan challenge measured after 30 mins; format: functional
Staphylococcus aureus [6] = assay: Antibacterial activity against Staphylococcus aureus after 18 to 24 hrs by broth microdilution method; format: functional
MCF7 [7] = assay: Cytotoxicity against estrogen receptor-positive human MCF7 cells assessed as inhibition of cell proliferation at 10 ug/ml after 24 hrs by MTT assay; format: functional; conditions: MCF7, 24 h; outline: as §1
Rattus norvegicus [8] = assay: Antiinflammatory activity in Wistar rat assessed as protection against carrageenan-induced paw edema at 100 mg/kg, po administered 1 hr before carrageenan challenge measured after 1 hr; format: functional
Rattus norvegicus [9] = assay: Antiinflammatory activity in Wistar rat assessed as protection against carrageenan-induced paw edema at 100 mg/kg, po administered 1 hr before carrageenan challenge measured after 2 hrs; format: functional
Pseudomonas aeruginosa [10] = assay: Antibacterial activity against Pseudomonas aeruginosa at 100 ug/[…] after 24 hrs by agar diffusion method; format: functional; outline: as §2
MCF7 [11] = assay: Cytotoxicity against estrogen receptor-positive human MCF7 cells assessed as inhibition of cell proliferation at 5 ug/ml after 24 hrs by MTT assay; format: functional; conditions: MCF7, 24 h; outline: as §1
MCF7 [12] = assay: Cytotoxicity against estrogen receptor-positive human MCF7 cells assessed as inhibition of cell proliferation at 25 ug/ml after 24 hrs by MTT assay; format: functional; conditions: MCF7, 24 h; outline: as §1
Rattus norvegicus [13] = assay: Antiinflammatory activity in Wistar rat assessed as protection against carrageenan-induced paw edema at 100 mg/kg, po administered 1 hr before carrageenan challenge measured after 4 hrs; format: functional
Escherichia coli [14] = assay: Antibacterial activity against Escherichia coli after 18 to 24 hrs by broth microdilution method; format: functional
MCF7 [15] = assay: Cytotoxicity against estrogen receptor-positive human MCF7 cells assessed as inhibition of cell proliferation after 24 hrs by MTT assay; format: functional, cell-based; outline: as §1
Bacillus subtilis [16] = assay: Antibacterial activity against Bacillus subtilis after 18 to 24 hrs by broth microdilution method; format: functional
Escherichia coli [17] = assay: Antibacterial activity against Escherichia coli at […] after 24 hrs by agar diffusion method; format: functional; outline: as §2
Staphylococcus aureus [18] = assay: Antibacterial activity against Staphylococcus aureus at […] after 24 hrs by agar diffusion method; format: functional; outline: as §2
MCF7 [19] = assay: Cytotoxicity against estrogen receptor-positive human MCF7 cells assessed as inhibition of cell proliferation at 1 ug/ml after 24 hrs by MTT assay; format: functional; conditions: MCF7, 24 h; outline: as §1
MCF7 [20] = assay: Cytotoxicity against estrogen receptor-positive human MCF7 cells assessed as inhibition of cell proliferation at 3 ug/ml after 24 hrs by MTT assay; format: functional; conditions: MCF7, 24 h; outline: as §1
MCF7 [21] = assay: Cytotoxicity against estrogen receptor-positive human MCF7 cells assessed as inhibition of cell proliferation at 2 ug/ml after 24 hrs by MTT assay; format: functional; conditions: MCF7, 24 h; outline: as §1
MCF7 [22] = assay: Cytotoxicity against estrogen receptor-positive human MCF7 cells assessed as inhibition of cell proliferation at 4 ug/ml after 24 hrs by MTT assay; format: functional; conditions: MCF7, 24 h; outline: as §1
[23] = Homo sapiens, MCF7, 24 h, read-out: IC50

MIC (Pseudomonas aeruginosa [1]) [µg/mL] | MIC (Staphylococcus aureus [6]) [µg/mL] | MIC (Escherichia coli [14]) [µg/mL] | MIC (Bacillus subtilis [16]) [µg/mL] | SMILES | inhibition at 50 µg/mL (MCF7 [2]) [%] | inhibition zone (IZ) (Bacillus subtilis [3]) [mm] | Activity (Rattus norvegicus [4]) [%] | Activity (Rattus norvegicus [5]) [%] | inhibition at 10 µg/mL (MCF7 [7]) [%] | Activity (Rattus norvegicus [8]) [%] | Activity (Rattus norvegicus [9]) [%] | inhibition zone (IZ) (Pseudomonas aeruginosa [10]) [mm] | inhibition at 5 µg/mL (MCF7 [11]) [%] | inhibition at 25 µg/mL (MCF7 [12]) [%] | Activity (Rattus norvegicus [13]) [%] | IC50 (MCF7 [15]; [23]) [µg/mL] | inhibition zone (IZ) (Escherichia coli [17]) [mm] | inhibition zone (IZ) (Staphylococcus aureus [18]) [mm] | inhibition at 1 µg/mL (MCF7 [19]) [%] | also measured
3.12 (≈ 9.07 µM) | 6.25 (≈ 18.1 µM) | 12.5 (≈ 36.3 µM) | 6.25 (≈ 18.1 µM) | Cc1nn(-c2ccccc2)c2c1C(c1ccc(O)cc1)C(C#N)=C(N)O2 (stereo unspecified) | 50.2 | 17 | 56.9 | 11.7 | 22.9 | 30.5 | 43.8 | 15 | 5.96 | 30.8 | 50.5 | 47.5 | 16 | 15 | 2.1 | –
– | – | – | – | COc1ccc(C2C(C#N)=C(N)Oc3c2c(C)nn3-c2ccccc2)cc1 (stereo unspecified) | 30 | 4 | 52.6 | 11.7 | 8.99 | 25 | 39.7 | 6 | 4.19 | 11.6 | 45 | – | 10 | 5 | 0.76 | –
1.56 (≈ 4.56 µM) | 3.12 (≈ 9.13 µM) | 1.56 (≈ 4.56 µM) | 3.12 (≈ 9.13 µM) | Cc1[nH]nc2c1C(c1c(F)c(F)c(F)c(F)c1F)C(C#N)=C(N)O2 (stereo unspecified) | 65.6 | 15 | – | – | 16.2 | – | – | 15 | 6.96 | 45.1 | – | 45.5 | 14 | 18 | 1.1 | –
– | – | – | – | Cc1[nH]nc2c1C(c1ccc(C3C(C#N)=C(N)Oc4n[nH]c(C)c43)cc1)C(C#N)=C(N)O2 (stereo unspecified) | 26.7 | – | – | – | 24.4 | – | – | – | 23.4 | 24.8 | – | – | – | – | 11.4 | –
– | – | – | – | Cc1[nH]nc2c1C(c1cccnc1)C(C#N)=C(N)O2 (stereo unspecified) | 75 | – | – | – | 16.3 | – | – | – | 10.1 | 25.2 | – | 35.4 | – | – | 0.41 | –
– | – | – | – | CC(=O)O[C@H]1C(=O)[C@@]2(C)[C@H]([C@H](OC(=O)c3ccccc3)[C@]3(O)C[C@H](OC(=O)[C@H](O)[C@@H](NC(=O)c4ccccc4)c4ccccc4)C(C)=C1C3(C)C)[C@]1(OC(C)=O)CO[C@@H]1C[C@@H]2O [PACLITAXEL] | – | – | – | – | – | – | – | – | – | – | – | – | – | – | – | IC50 (MCF7 [15]; mcf7): 15 nM
– | – | – | – | CC(C)Cc1ccc(C(C)C(=O)O)cc1 (stereo unspecified) [IBUPROFEN] | – | – | 72.3 | 38 | – | 41.6 | 52.7 | – | – | – | 64.4 | – | – | – | – | –
6.25 (≈ 16.9 µM) | 3.12 (≈ 8.46 µM) | 3.12 (≈ 8.46 µM) | 3.12 (≈ 8.46 µM) | Cc1nn(-c2ccccc2)c2c1C1(C(=O)Nc3ccccc31)C(C#N)=C(N)O2 (stereo unspecified) | 86.5 | 19 | 68.8 | 23.5 | 40.3 | 25 | 46.5 | 15 | 26.6 | 64.6 | 47.2 | 16.8 | 21 | 14 | 19.3 | –
– | – | – | – | Cc1[nH]nc2c1C(c1ccc(O)cc1)C(C#N)=C(N)O2 (stereo unspecified) | – | – | – | – | – | – | – | 15 | – | – | – | – | 15 | 13 | – | –
3.12 (≈ 12.1 µM) | 3.12 (≈ 12.1 µM) | 3.12 (≈ 12.1 µM) | 3.12 (≈ 12.1 µM) | Cc1n[nH]c2c1C(c1cccs1)C(C#N)=C(N)O2 (stereo unspecified) | – | 18 | 64.5 | 23.5 | – | 38.8 | 50.8 | 14 | 61.7 | – | 51.6 | 4.44 | 20 | 15 | 0.28 | inhibition at 3 µg/mL (MCF7 [20]): 22%; inhibition at 2 µg/mL (MCF7 [21]): 19.1%; inhibition at 4 µg/mL (MCF7 [22]): 41.8%
6.25 (≈ 11.9 µM) | 6.25 (≈ 11.9 µM) | 12.5 (≈ 23.8 µM) | 6.25 (≈ 11.9 µM) | Cc1nn(-c2ccccc2)c2c1C(c1cccc(Oc3nc(Cl)c(Cl)cc3Cl)c1)C(C#N)=C(N)O2 (stereo unspecified) | – | 15 | – | – | – | – | – | 16 | – | – | – | – | 14 | 16 | – | –
– | – | – | – | Cc1[nH]nc2c1C1(C(C#N)=C(N)O2)c2ccccc2-c2ccccc21 | – | 10 | – | – | – | – | – | 17 | – | – | – | – | 10 | 10 | – | –
– | – | – | – | Cc1ccc(C2C(C#N)=C(N)Oc3[nH]nc(C)c32)cc1 (stereo unspecified) | – | 10 | – | – | – | – | – | 15 | – | – | – | – | – | 10 | – | –
– | – | – | – | Cc1nn(-c2ccccc2)c2c1C(c1ccccc1)C(C#N)=C(N)O2 (stereo unspecified) | 84.1 | 8 | 53.7 | 11.7 | 26.9 | 27.7 | 42.4 | 9 | 22.4 | 55.5 | 48.3 | 25.8 | 14 | 6 | 1.67 | –
– | – | – | – | Cc1nn(-c2ccccc2)c2c1C(c1ccc([N+](=O)[O-])cc1)C(C#N)=C(N)O2 (stereo unspecified) | 96.4 | 7 | – | – | 30.8 | – | – | 8 | 12.5 | 85.5 | – | 15.1 | 15 | 8 | 2.04 | –
– | – | – | – | Cc1nn(-c2ccccc2)c2c1C1(C(C#N)=C(N)O2)c2ccccc2-c2ccccc21 | – | 11 | 65.5 | 23.5 | – | 30.5 | 45.2 | 16 | – | – | 56.6 | – | 13 | 12 | – | –
6.25 (≈ 13.9 µM) | 6.25 (≈ 13.9 µM) | 3.12 (≈ 6.96 µM) | 6.25 (≈ 13.9 µM) | Cc1[nH]nc2c1C(c1cccc(Oc3nc(Cl)c(Cl)cc3Cl)c1)C(C#N)=C(N)O2 (stereo unspecified) | 50.1 | 21 | 70.9 | 23.5 | 34.6 | 47.2 | 64.3 | 15 | 16.3 | 42.4 | 53.8 | 42.8 | 23 | 16 | 0.41 | –
– | – | – | – | Cc1[nH]nc2c1C1(C(=O)Nc3ccccc31)C(C#N)=C(N)O2 (stereo unspecified) | -4.93 | 11 | 69.8 | 23.5 | 0.51 | 36.1 | 54.7 | 10 | -3.16 | -5.9 | 51.6 | – | 12 | 13 | -1.26 | –
3.12 (≈ 7.43 µM) | 3.12 (≈ 7.43 µM) | 6.25 (≈ 14.9 µM) | 6.25 (≈ 14.9 µM) | Cc1nn(-c2ccccc2)c2c1C(c1cccc(Oc3ccccc3)c1)C(C#N)=C(N)O2 (stereo unspecified) | – | – | – | – | – | – | – | – | – | – | – | – | 18 | 15 | – | –

SMILES | MIC (Pseudomonas aeruginosa [1]) [µg/mL] | MIC (Staphylococcus aureus [6]) [µg/mL] | MIC (Escherichia coli [14]) [µg/mL] | MIC (Bacillus subtilis [16]) [µg/mL] | inhibition at 50 µg/mL (MCF7 [2]) [%] | inhibition zone (IZ) (Bacillus subtilis [3]) [mm] | Activity (Rattus norvegicus [4]) [%] | Activity (Rattus norvegicus [5]) [%] | inhibition at 10 µg/mL (MCF7 [7]) [%] | Activity (Rattus norvegicus [8]) [%] | Activity (Rattus norvegicus [9]) [%] | inhibition zone (IZ) (Pseudomonas aeruginosa [10]) [mm] | inhibition at 5 µg/mL (MCF7 [11]) [%] | inhibition at 25 µg/mL (MCF7 [12]) [%] | Activity (Rattus norvegicus [13]) [%] | IC50 (MCF7 [15]; [23]) [µg/mL] | inhibition zone (IZ) (Escherichia coli [17]) [mm] | inhibition zone (IZ) (Staphylococcus aureus [18]) [mm] | inhibition at 1 µg/mL (MCF7 [19]) [%] | also measured
O=C(O)c1cn(C2CC2)c2cc(N3CCNCC3)c(F)cc2c1=O [CIPROFLOXACIN] | 1.56 (≈ 4.71 µM) | 1.56 (≈ 4.71 µM) | – | 1.56 (≈ 4.71 µM) | – | – | – | – | – | – | – | – | – | – | – | – | – | – | – | –

Reference: ChEMBL document CHEMBL2062449, “Eco-friendly synthesis and biological evaluation of substituted pyrano[2,3-c]pyrazoles” (Bioorg Med Chem Lett, 2012)
